Compound activity from PubChem.
The list is not random: actives were taken first. Their share in the collection is about 2.5%.
SENP1 inh: blocks the human SENP1 SUMO protease catalytic domain | recombinant SENP1 catalytic domain, CyPet-SUMO1-YPet FRET cleavage | 0.21% of 360,000 active | inhibition, % at 10 µM | Q9P0U3 | AID 624204;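 active means inhibition at least 30% at 10 µM, raw YFP signal under a set limit, fluorescence ratio 0.5 to 1.5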;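 further: 0% = enzyme with DMSO and 100% = no enzyme wells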
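System: Recombinant human SENP1 catalytic domain, His6-tagged | Incubation: Enzyme reaction for 50 min at room temperature, dark | Medium: Tris pH 8 with BME, BSA, NP40 and catalase | Also added: 25 nM SUMO1 FRET substrate | Compound: 10 µM single point, 0.5% DMSO | Measured by: FRET fluorescence in CFP and YFP emission channels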
SENP8 block-1: SENP8 (human) protease inhibition; Q96LD8; recombinant SENP8, Nedd8 substrate fluorescence; inhibition, % at 20 µM; 0.64% of 360,000 active; AID 602440; in the data active means inhibition mostly above about 40%, no sharp cut-off; inactive means mostly below about 27%
SENP6 inh: SENP6 protease inhibition | Q9GZR1 | Recombinant SENP6 catalytic domain, aminoluciferin luminescence | inhibition, % at 10 µM | 1.8% of 330,000 active;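 active means inhibition above about 50% at the single tested dose, limit read from the data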;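 further: plate controls were DMSO wells with enzyme for no effect and DMSO wells lacking enzyme for full effect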
Target sequence (Q9GZR1 628-1112 limits assumed): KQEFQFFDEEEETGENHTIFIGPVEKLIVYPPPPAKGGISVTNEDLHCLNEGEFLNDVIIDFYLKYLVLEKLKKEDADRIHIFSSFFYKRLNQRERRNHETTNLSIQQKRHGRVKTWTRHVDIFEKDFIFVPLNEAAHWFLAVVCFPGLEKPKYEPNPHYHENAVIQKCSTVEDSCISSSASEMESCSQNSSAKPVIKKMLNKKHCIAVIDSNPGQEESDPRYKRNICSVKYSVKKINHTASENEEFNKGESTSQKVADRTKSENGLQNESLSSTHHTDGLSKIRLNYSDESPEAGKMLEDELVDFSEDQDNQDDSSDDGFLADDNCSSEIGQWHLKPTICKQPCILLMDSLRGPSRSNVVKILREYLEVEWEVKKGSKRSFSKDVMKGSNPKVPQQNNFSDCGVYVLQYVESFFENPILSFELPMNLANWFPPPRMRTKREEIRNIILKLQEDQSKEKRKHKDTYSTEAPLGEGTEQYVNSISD
SENP8 block-2: inhibitors of human SENP8 protease | Q96LD8 | purified SENP8, Z-RLRGG-aminoluciferin cleavage, luminescence | inhibition, % at 10 µM | 1.2% of 330,000 active | AID 2540; in the data active means inhibition above about 50%
SENP7 inh: SENP7 protease inhibition. Q9BQF6. recombinant SENP7, Z-RLRGG-aminoluciferin luminescence, 40 min. inhibition, % at 5 µM. 1.5% of 330,000 active. AID 434973;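 active means inhibition above about 50% at the single test dose, limit read from the data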;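 further: plate controls were DMSO with enzyme for no effect and no enzyme buffer wells for full effect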
SENP8 confirm: human SENP8 inhibition, confirmed | Recombinant SENP8, Z-RLRGG-aminoluciferin luminescence, 60 min | inhibition, % at 12.5 µM | shares compounds with SENP7 inh | 40% of 6,200 active | AID 488912;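 active means mean inhibition across replicates above about 50%, limit read from the data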
SENP6 conf: confirmation of human SENP6 protease inhibitors; inhibition, % at 12.5 µM; 58% of 6,200 active; shares compounds with SENP7 inh; AID 488915; recombinant SENP6, Z-RLRGG-aminoluciferin luminescence
SENP7 conf: human SENP7 inhibition, confirmed; inhibition, % at 12.5 µM; recombinant SENP7, Z-RLRGG-aminoluciferin luminescence, 40 min; shares compounds with SENP7 inh; AID 488917; 69% of 6,200 active
Casp3 select: selectivity test for SENP inhibitors: human caspase-3 inhibition; inhibition, % at 12.5 µM; shares compounds with SENP7 inh; AID 488918; 60% of 6,200 active; purified caspase-3, Z-DEVD-aminoluciferin luminescence, 60 min;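 active means mean inhibition above about 50%, limit read from the data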;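 further: plate controls were enzyme with DMSO for no effect and wells without caspase-3 for full effect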
SENP luc ctr: counter-screen for SENP inhibitors: luminescence interference; shares compounds with SENP7 inh; Pre-incubated SENP8/Z-RLRGG-aminoluciferin, luciferase luminescence interference; inhibition, % at 12.5 µM; 39% of 6,200 active; AID 488919;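 active means mean inhibition above about 50% when retested at one dose, limit read from the data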;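 further: plate controls were DMSO wells with completed reaction for no effect and substrate without enzyme for full effect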
Numbers without * were called inactive.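 How the source made its calls, unless noted: active means mean inhibition above about 50% in the one-dose retest (limit read from the data); inactive means the rest.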

How did COC(=O)N(C)C[C@@H]1OCc2cn(nn2)CCCC(=O)N([C@@H](C)CO)C[C@H]1C do in these assays?
SENP1 inh: 2; SENP8 block-1: 12

What do the screens show for `CCOc1ccc(Nc2nc(N)nc(CCl)n2)cc1`?
SENP1 inh: 2; SENP8 block-1: 16; SENP6 inh: 25; SENP8 block-2: 8; SENP7 inh: 44

How did COc1cccc(NC(=O)Nc2ccc3nsnc3c2)c1 do in these assays?
SENP1 inh: 2; SENP8 block-1: -123; SENP6 inh: 50*; SENP8 block-2: 44; SENP7 inh: -10; SENP8 confirm: 57*; SENP6 conf: 52*; SENP7 conf: 77*; Casp3 select: 38; SENP luc ctr: 54*

Results for O=C(COC(=O)c1ccc([N+](=O)[O-])s1)Nc1ccccc1 ?
SENP1 inh: 2; SENP8 block-1: 33; SENP6 inh: 64*; SENP8 block-2: 53*; SENP7 inh: 36; SENP8 confirm: 82*; SENP6 conf: 88*; SENP7 conf: 50; Casp3 select: 20; SENP luc ctr: -6

What do the screens show for `Cc1nn(-c2ccccc2)c(Cl)c1/C=N/NC(N)=O`?
SENP1 inh: 3; SENP8 block-1: 3; SENP6 inh: -6; SENP8 block-2: 1; SENP7 inh: 8

Results for Cc1cccc(NC(=O)c2cc(-c3ccc(C)c(C)c3O)n[nH]2)c1 ?
SENP1 inh: 0; SENP8 block-1: 31; SENP6 inh: 40; SENP8 block-2: 20; SENP7 inh: 86*; SENP8 confirm: 8; SENP6 conf: 15; SENP7 conf: 95*; Casp3 select: 59*; SENP luc ctr: 54*

How did COc1cc(/C=C/c2ccc3cccc(O)c3n2)c(Br)cc1O do in these assays?
SENP1 inh: -24; SENP8 block-1: -219; SENP6 inh: 84*; SENP8 block-2: 87*; SENP7 inh: 77*; SENP8 confirm: 63*; SENP6 conf: 86*; SENP7 conf: 100*; Casp3 select: 55*; SENP luc ctr: 10

Results for CN1CCN(c2ccc(NC(=O)c3cccs3)cc2)CC1 ?
SENP1 inh: 3; SENP8 block-1: 1; SENP6 inh: 54*; SENP8 block-2: 28; SENP7 inh: 39; SENP8 confirm: 25; SENP6 conf: 24; SENP7 conf: 72*; Casp3 select: 82*; SENP luc ctr: 47

What do the screens show for `CCCc1cc(C(=O)Nc2cccc([N+](=O)[O-])c2)cs1`?
SENP1 inh: 0; SENP8 block-1: 8; SENP6 inh: 87*; SENP8 block-2: 59*; SENP7 inh: 72*; SENP8 confirm: 9; SENP6 conf: 73*; SENP7 conf: 92*; Casp3 select: 45; SENP luc ctr: 56*

Results for CSC[C@H]1CN(Cc2ccccc2)C(=O)[C@@H]1CC(=O)Nc1ccc(Br)cc1 ?
SENP1 inh: 1; SENP8 block-1: 4

Results for O=C(O)COc1ccccc1/C=N/NC(=O)CSc1nnc(SCc2ccc(Cl)cc2)s1 ?
SENP1 inh: 2; SENP8 block-1: 26; SENP6 inh: 66*; SENP8 block-2: 45; SENP7 inh: 9; SENP8 confirm: 36; SENP6 conf: 49; SENP7 conf: 67*; Casp3 select: 19; SENP luc ctr: 3

What do the screens show for `O=C(Nc1ccc(Cl)cc1Cl)C1=Cc2ccccc2OC1`?
SENP1 inh: -2; SENP8 block-1: -83; SENP6 inh: 43; SENP8 block-2: 38; SENP7 inh: 51*; SENP8 confirm: -19; SENP6 conf: 27; SENP7 conf: 31; Casp3 select: 34; SENP luc ctr: 0

What do the screens show for `COC(=O)C(C(C)=O)C1=C/C(=N\S(=O)(=O)c2ccc(C)cc2)c2ccccc2C1=O` (centres undefined)?
SENP1 inh: 4; SENP8 block-1: 9; SENP6 inh: 3; SENP8 block-2: -3; SENP7 inh: -3

How did Cn1cccc1C(=O)C(=O)Nc1cc(Cl)cc(Cl)c1 do in these assays?
SENP1 inh: 1; SENP8 block-1: 24; SENP6 inh: 73*; SENP8 block-2: 67*; SENP7 inh: 94*; SENP8 confirm: 35; SENP6 conf: 53*; SENP7 conf: 88*; Casp3 select: 58*; SENP luc ctr: -1

How did Cc1ccc(-c2nnc(-c3cccs3)o2)cc1 do in these assays?
SENP1 inh: 1; SENP8 block-1: -339; SENP6 inh: 24; SENP8 block-2: 68*; SENP7 inh: 81*; SENP8 confirm: 72*; SENP6 conf: 87*; SENP7 conf: 99*; Casp3 select: 86*; SENP luc ctr: 43

How did Cc1cccc(/C=C/c2onc(C)c2[N+](=O)[O-])n1 do in these assays?
SENP6 inh: 1; SENP8 block-2: 2; SENP7 inh: -3

Results for COc1cc(/C=N/NC(=O)c2ccncc2)ccc1OC(=O)c1cc(OC)c(OC)c(OC)c1 ?
SENP1 inh: 1; SENP8 block-1: 1; SENP6 inh: -4; SENP8 block-2: 2; SENP7 inh: 5

How did CN(C(=O)c1ccc(-c2ccccc2)cc1)C1CCCCC1 do in these assays?
SENP1 inh: 0; SENP8 block-1: 7; SENP6 inh: 61*; SENP8 block-2: 37; SENP7 inh: 29; SENP8 confirm: 14; SENP6 conf: 20; SENP7 conf: 30; Casp3 select: 22; SENP luc ctr: 4

Results for COc1cccc(/C=N/NC(=O)C(C)Cn2cnc3ccccc32)c1 (centres undefined) ?
SENP1 inh: 1; SENP8 block-1: 8; SENP6 inh: -7; SENP8 block-2: 1; SENP7 inh: -12

How did N/C(=N\OC(=O)c1ccccc1)c1cccnc1 do in these assays?
SENP1 inh: -1; SENP8 block-1: -7; SENP6 inh: 39; SENP8 block-2: 24; SENP7 inh: 56*; SENP8 confirm: 16; SENP6 conf: 17; SENP7 conf: 61*; Casp3 select: 72*; SENP luc ctr: 38

Results for CCOC(=O)C1=CCN(S(=O)(=O)c2ccccc2Br)C1c1ccc(C)cc1 (centres undefined) ?
SENP1 inh: 1; SENP8 block-1: 18
